These results are taken from ChEMBL document CHEMBL1123164, “Analogues of poison ivy urushiol. Synthesis and biological activity of disubstituted n-alkylbenzenes” (1986).

Holding throughout (assay type): functional
The species entered for experiment [1] is Cavia porcellus. The experiment in a line: Allergenic cross-reactivity was expressed as number of guinea pig with a positive skin reaction versus number tested upon sensitizing them to poison ivy urushiol; 0/8. Put shortly: (§1)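 Guinea pigs sensitized topically with 1 mg purified poison ivy urushiol in 0.15 mL acetone on dorsal neck skin (about 10 cm2). Sensitivity was checked with 2 μg PDC in acetone on shaven abdominal skin. Test compounds (10 and 30 μg in acetone) went on abdominal sites. Animals counted positive for erythema/edema at 24, 48 and 72 h, alongside urushiol controls.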

Experiment [2] deals with Cavia porcellus. The experiment in a line: Skin test reactivity (intensity of erythema and edema) was measured in guinea pig sensitized to poison ivy urushiol by Draize method. The method, boiled down:
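Urushiol-sensitized guinea pigs (1 mg in 0.15 mL acetone, dorsal neck) received eliciting doses in acetone on abdominal skin. Erythema and edema were scored 0–4 by Draize at 24, 48 and 72 h and averaged per group. Irritancy was tested with similar doses on nonsensitized animals.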

The species named for experiment [3] is Cavia porcellus. The experiment in a line: The dose which shows the cross-reactivity with guinea pig sensitized to poison ivy urushiol. The method, boiled down:
as §1

The species entered for experiment [4] is Cavia porcellus. The experiment in a line: Allergenic cross-reactivity was expressed as number of guinea pig with a positive skin reaction versus number tested upon sensitizing them to poison ivy urushiol; 7/7. Put shortly: as §1
The species entered for experiment [5] is Cavia porcellus. The experiment is described as follows: Allergenic cross-reactivity was expressed as number of guinea pig with a positive skin reaction versus number tested upon sensitizing them to poison ivy urushiol; 0/15. Put shortly:
as §1

Experiment [6] is filed under the species Cavia porcellus. The experiment is described as follows: Allergenic cross-reactivity was expressed as number of guinea pig with a positive skin reaction versus number tested upon sensitizing them to poison ivy urushiol; 2/9. Put shortly: as §1
The species entered for experiment [7] is Cavia porcellus. The experiment in a line: Allergenic cross-reactivity was expressed as number of guinea pig with a positive skin reaction versus number tested upon sensitizing them to poison ivy urushiol; 0/7. Put shortly: as §1
The species entered for experiment [8] is Cavia porcellus. The experiment is described as follows: Allergenic cross-reactivity was expressed as number of guinea pig with a positive skin reaction versus number tested upon sensitizing them to poison ivy urushiol; 5/9. Put shortly: as §1

Regarding `CCCCCCCCCCCCCCc1c(O)cccc1O`, the Activity in the experiment listed under Cavia porcellus [1] and with Cavia porcellus [2] was 0 throughout. Also, the Dose in the experiment listed under Cavia porcellus [3] was found to be 10 µg.

On to `CCCCCCCCCCCCCc1cccc(O)c1N`, for which the Activity is given as 7 in the experiment filed under Cavia porcellus [4] and 2.9 in the experiment on Cavia porcellus [2]. Further, the Dose in the experiment listed under Cavia porcellus [3] was found to be 10 µg.

Take `CCCCCCCCCCCCCCCCCc1cccc(O)c1N`: the Activity was found to be 7 in the experiment listed under Cavia porcellus [4] and 2.9 in the experiment on Cavia porcellus [2]. Besides, the Dose in the experiment filed under Cavia porcellus [3] came to 10 µg.

As for `CCCCCCCCCCCCCCCc1cccc(N)c1O`, the Activity in the experiment filed under Cavia porcellus [4] was 7; in the experiment with Cavia porcellus [2] it was 2.4. The Dose in the experiment filed under Cavia porcellus [3] turned out to be 10 µg.

`CCCCCCCCCCCCCCCc1cc(O)ccc1O`: the Activity in the experiment filed under Cavia porcellus [5] and in the experiment with Cavia porcellus [2] was 0 each time. Besides, the Dose in the experiment listed under Cavia porcellus [3] is 1 µg.

On to `CCCCCCCCCCCCCCCc1ccc(O)c(O)c1`, for which the Activity is listed as 2 in the experiment listed under Cavia porcellus [6] and 0.1 in the experiment on Cavia porcellus [2]. Further, the Dose in the experiment filed under Cavia porcellus [3] is 1 µg.

Turning to `CCCCCCCCCCCCCc1cccc(O)c1NS(C)(=O)=O`, the Activity in the experiment filed under Cavia porcellus [7] and in the experiment on Cavia porcellus [2] was 0 throughout. Further, the Dose in the experiment filed under Cavia porcellus [3] turned out to be 10 µg.

For the molecule `CCCCCCCCCCCCCCCc1ccc(O)cc1O`, the Activity in the experiment filed under Cavia porcellus [5] and with Cavia porcellus [2] was 0 in each case. Besides, the Dose in the experiment filed under Cavia porcellus [3] is 30 µg.

As for `CCCCCCCCCCCCCCCCCc1cccc(O)c1NS(C)(=O)=O`, the Activity in the experiment listed under Cavia porcellus [7] and in the experiment with Cavia porcellus [2] was 0 each time. For the same molecule, in the experiment filed under Cavia porcellus [3], the Dose came out at 10 µg.

In the case of `CCCCCCCCCCCCCCCc1cccc(O)c1NS(C)(=O)=O`, the Activity in the experiment filed under Cavia porcellus [7] and with Cavia porcellus [2] was 0 each time. The Dose in the experiment filed under Cavia porcellus [3] was determined as 10 µg.

For the molecule `CCCCCCCCCCCCCCCc1cccc(NS(C)(=O)=O)c1O`, the Activity in the experiment listed under Cavia porcellus [7] and in the experiment with Cavia porcellus [2] was 0 in each case. The Dose in the experiment listed under Cavia porcellus [3] was found to be 10 µg.

For the molecule `CCCCCCCCCCCCCCCc1cccc(O)c1N`, the Activity is on record as 7 in the experiment filed under Cavia porcellus [4] and 2.9 with Cavia porcellus [2]. Besides, the Dose in the experiment listed under Cavia porcellus [3] turned out to be 10 µg.

Turning to `CCCCCCCCCCCCCCCc1cc(O)cc(O)c1` [CARDOL], the figures for the Activity in the experiment filed under Cavia porcellus [8] and in the experiment with Cavia porcellus [2] were 5 and 0.6, respectively. The Dose in the experiment filed under Cavia porcellus [3] was 30 µg.
